Assay outcomes deposited in PubChem BioAssay by Sanford-Burnham Center for Chemical Genomics.
MT1-MMP act inh = blocks activation of human MT1-MMP; P50281; HT1080 RFP-PRO-GFP cells, GFP/RFP ratio fluorescence, overnight; percent of plate control window, DMSO zero; GFP/RFP ratio change, % at 20 µM; hit rate 0.061% among 360,000; AID 651647;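 active = GFP/RFP ratio change of at least 30% with cell ATP level not reduced by more than half and red fluorescence within 50% of control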
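Assay system: HT1080 cells carrying an RFP-PRO-GFP reporter | Dosing: Single dose of 20 µM compound, 1% DMSO final | Incubation: Cells overnight before dosing, compound overnight, 37 °C, 5% CO2 | Evaluation: GFP/RFP fluorescence ratio | Control set: DMSO and RFP-L50D-GFP cell wells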
PABP polyA inh = PABP-poly(A) binding inhibition; P11940; PABP-poly(A) RNA binding, fluorescence polarization; calls only at 35 µM; hit rate 1% among 290,000; AID 2014;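 also: calls also rest on retests at 20 µM and on dose response follow-up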
MLLE-PAM2 inh = blocks PAM2 peptide binding to the PABP1 MLLE domain. P11940. GST-MLLE / FITC-PAM2 fluorescence polarization. inhibition, % at 20 µM. hit rate 0.36% among 360,000; in the data active = inhibition above about 35%, passing the limit was not always enough
eIF4H FP inh = inhibitors of RNA binding by human eIF4H; eIF4H fluorescence polarization binding assay; inhibition, % at 35 µM; hit rate 0.94% among 290,000; AID 2012;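 also: calls also rest on retests at 20 µM and on dose response follow-up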
SKN-1 block = blocks SKN-1 activity in C. elegans; inhibition, % at 21.8 µM; C. elegans VP596 Pgst-4::GFP/RFP ratio, acrylamide-induced, 24 h; hit rate 0.49% among 360,000;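 active = interference check ratio from 0.5 to 1.5 plus GFP to RFP signal ratio inhibition reaching or exceeding a fixed threshold, cut at about 30% in these data, passing the limit was not always enough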
Large screens that a line does not name were inactive. A selection: hits, their analogues and other compounds. The true share with any hit is near 1.8%. Unless noted, no rule for the calls is given here.

Cc1ccc(OCC(=O)NNC(=O)c2ccc(-n3cncn3)c([N+](=O)[O-])c2)cc1	none (no result: PABP polyA inh, eIF4H FP inh)
Fc1ccc(-c2cn3cc(C(F)(F)F)cc(Cl)c3n2)cc1	SKN-1 block 35
N#Cc1c(NC(=O)C2CC(c3ccccc3O)=NO2)sc2c1CCC2 (stereo unspecified)	MLLE-PAM2 inh 40
CCCC(=Nc1ccc(N)cc1)C1=C(O)C(C(=O)OC)C(C)(C)CC1=O (stereo unspecified)	PABP polyA inh active, eIF4H FP inh 57.2
COCCCNc1nc2ccccc2nc1NS(=O)(=O)c1cccc(Cl)c1	MLLE-PAM2 inh 43
Oc1ccc2c(c1)C1CCCC1(N1CCOCC1)O2 (stereo unspecified)	none
CCOC(=O)[C@]12CCC=C1N(Cc1cccc3ccccc13)C(=O)[C@H](CC(=O)NCCc1ccccc1OC)C2	none (no result: PABP polyA inh, MLLE-PAM2 inh, eIF4H FP inh)
O=C(/C=C/c1ccc(Cl)cc1)Nc1ccc(CN2CCOCC2)cc1	SKN-1 block 63
COc1cccc(-n2c(O)c(C=NCc3ccccn3)c3ccccc3c2=O)c1	none
CC(=O)c1sc2nc(-c3ccco3)ccc2c1N	PABP polyA inh active, eIF4H FP inh 91
CC(=O)NCCn1c(C)cc2ccccc21	PABP polyA inh active, eIF4H FP inh 93.8, SKN-1 block 49.0
Cc1ccc(NC(=O)CN2C(=O)N/C(=C/c3cccn3-c3ccc(C(=O)O)cc3)C2=O)cc1	none
CCCCC(=O)/C=C/n1c(=S)oc2ccccc21	SKN-1 block 39
c1cc(-c2ccsc2)n2ccnc2c1	none (no result: PABP polyA inh, eIF4H FP inh)
O=C(O)Cc1csc(-c2ccccc2)n1	eIF4H FP inh 7.1
CC(C)C1(C2CCCC2)NC(=O)NC1=O (stereo unspecified)	none (no result: PABP polyA inh, eIF4H FP inh)
N#Cc1c(-c2ccco2)c2c([nH]c1=S)CCCC2	none
O=C(N/N=C/c1ccncc1)c1cccc(S(=O)(=O)Nc2ccc(Cl)cc2)c1	eIF4H FP inh 69.6
CC[C@]12c3[nH]c4ccccc4c3CCN1C(=O)C(CC(=O)NCc1cccc(C(F)(F)F)c1)C[C@@H]2C(=O)N1CCN(C(=O)c2ccco2)CC1 (stereo partly specified)	none (no result: PABP polyA inh, eIF4H FP inh)
COC(=O)c1sc(N2C(=O)C(O)=C(C(=O)c3ccc(C)o3)C2c2ccco2)nc1C (stereo unspecified)	PABP polyA inh active, eIF4H FP inh 52.2
COc1ccc(-c2c(C)nc(N)nc2-c2ccc(OC)cc2O)cc1	PABP polyA inh active, eIF4H FP inh 66.1
Cn1nnc(NC(=S)NC(=O)c2ccc3ccccc3c2)n1	MLLE-PAM2 inh 49 (no result: PABP polyA inh, eIF4H FP inh)
O=c1[nH]c2cc(Cl)c(Br)cc2o1	SKN-1 block 35 (no result: PABP polyA inh, eIF4H FP inh)
CS(=O)(=O)c1ccc(C(=O)NNC(=O)c2ccccc2-n2cccc2)cc1	none (no result: PABP polyA inh, eIF4H FP inh)
CC1=NN(c2ccccc2)C(=O)/C1=C\c1ccc(Oc2ccc([N+](=O)[O-])cc2[N+](=O)[O-])cc1	none
CC(C)C[C@H]1CN(CCCC[C@@H]2CNC(=O)C(=O)N2Cc2ccccc2)C(=O)C(=O)N1CCC1CCCCC1	none (no result: PABP polyA inh, MLLE-PAM2 inh, eIF4H FP inh)
CCOC(=O)C1CCN(Cc2nc3ccc([N+](=O)[O-])cc3c(=O)n2-c2ccc(OC)cc2OC)CC1	none
O=CNc1ccc2c3c(cccc13)-c1ccccc1-2	MLLE-PAM2 inh 47 (no result: PABP polyA inh, eIF4H FP inh)
CC(Oc1ccc(Cl)cc1Cl)C(=O)NNC(=O)C(=O)N1CCCC1 (stereo unspecified)	none
O=C(NCc1cccc(Cl)c1)c1cnccn1	eIF4H FP inh 34
CC(=O)Nc1ccc(SCc2csc(C)n2)cc1	none
CCOc1ccc(-c2nc(N)ncc2Oc2cccc(OC)c2)c(O)c1	SKN-1 block 37.2
O=C(Nc1c(-c2ccccc2)nc2ccc(Cl)cn12)c1cccs1	PABP polyA inh active, eIF4H FP inh 50.6
COCCn1c(SCC(=O)Nc2cccc(C)c2)nnc1C(C)C	SKN-1 block 37
O=C(O)C(C(=O)/C=C/c1ccco1)=C1SCCS1	none
Nc1ccc(N=Nc2ccc(N)cc2)cc1	none
Clc1ccc(C=Cc2ccccn2)c(Cl)c1	SKN-1 block 84.9 (no result: PABP polyA inh, eIF4H FP inh)
CC(C)CC1NC(=O)c2cc3ccccc3cc2-n2c1nc1cc(Cl)ccc1c2=O (stereo unspecified)	none (no result: PABP polyA inh, eIF4H FP inh)
Cc1cc(=O)n2[nH]c(-c3ccsc3-n3c(C)ccc3C)cc2n1	PABP polyA inh active, eIF4H FP inh 75
COc1cc(OC)cc(C(=O)/C=C2\Sc3ccccc3N2C)c1	none
COc1cc2c(cc1N)-c1ccc(N)cc1C2	none (no result: PABP polyA inh, eIF4H FP inh)
